The record followed here is ChEMBL document CHEMBL5705905, “Pharmacological targeting of kinases MST1 and MST2 augments tissue repair and regeneration” (Sci Transl Med, 2016).

pIC50, pKd: −log10 of the molar value. Calls of active or inactive are those of the source. The calls are words filed in the database; no cut-off is given here.

As a reminder, the pIC50 is the IC50 on a negative log10 scale, so that one unit is a factor of ten. By pKd is commonly meant −log10 of the Kd, conventionally taken in molar units.

For series [1], the target named is T1, Serine/threonine-protein kinase 3 (Homo sapiens, UniProt Q13188).
T1 sequence (Q13188 whole entry): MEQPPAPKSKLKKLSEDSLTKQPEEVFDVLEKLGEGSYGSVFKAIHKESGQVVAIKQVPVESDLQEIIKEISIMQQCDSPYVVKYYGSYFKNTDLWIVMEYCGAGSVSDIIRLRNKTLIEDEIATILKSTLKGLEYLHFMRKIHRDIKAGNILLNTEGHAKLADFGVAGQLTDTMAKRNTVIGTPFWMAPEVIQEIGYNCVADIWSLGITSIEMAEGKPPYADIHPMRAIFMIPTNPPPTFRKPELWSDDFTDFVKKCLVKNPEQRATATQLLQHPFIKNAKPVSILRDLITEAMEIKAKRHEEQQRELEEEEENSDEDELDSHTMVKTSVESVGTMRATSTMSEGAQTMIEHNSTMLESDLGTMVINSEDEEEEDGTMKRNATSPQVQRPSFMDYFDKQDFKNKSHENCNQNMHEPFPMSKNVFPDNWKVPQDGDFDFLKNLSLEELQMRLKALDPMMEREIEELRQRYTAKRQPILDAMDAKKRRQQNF
Description: Inhibition of recombinant His-tagged full-length MST2 (unknown origin) expressing in Escherichia coli assessed as MOB1a phosphorylation level incubated for 30 min in the presence of 30 uM ATP by immunoblot analysis.

Series [2] concerns the target Activin receptor type-1B (Homo sapiens) (UniProt P36896). Description: Inhibition of ACVR1B (unknown origin) assessed as remaining activity at 1 uM by Kinome scan method relative to control. The essentials:
(§1)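 Active-site-dependent competition-binding (KINOMEscan) panel of 468 kinases, test compound at 1 μM (from a 10 mM DMSO stock). Read-out is ctrl% = (test signal − positive control signal)/(negative control signal − positive control signal) × 100. DMSO is the negative control (100%) and a control compound is the positive control (0%). Lower ctrl% means tighter binding.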

Series [3] has as its target Aurora kinase A (Homo sapiens) (UniProt O14965). Description: Inhibition of AURKA (unknown origin) assessed as remaining activity at 1 uM by Kinome scan method relative to control. In short, it runs like this:
as §1

In series [4] the target is Calcium/calmodulin-dependent protein kinase type 1 (Homo sapiens) (UniProt Q14012). The series can be described thus: Inhibition of CAMK1 (unknown origin) assessed as remaining activity at 1 uM by Kinome scan method relative to control. In short, it runs like this:
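KINOMEscan active-site-dependent competition-binding panel of 468 kinases, compound at 1 μM from a DMSO stock. Result reported as ctrl% = (test signal − positive control signal)/(negative control signal − positive control signal) × 100. The negative control is DMSO (100%) and the positive control is a control compound (0%). Lower ctrl% means tighter binding.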

For series [5], the target named is Ephrin type-B receptor 3 (Homo sapiens) (UniProt P54753). Description: Inhibition of EPHB3 (unknown origin) assessed as remaining activity at 1 uM by Kinome scan method relative to control.
Series [6] addresses Tyrosine-protein kinase Fes/Fps (Homo sapiens) (UniProt P07332). Description: Inhibition of FES (unknown origin) assessed as remaining activity at 1 uM by Kinome scan method relative to control.
Series [7] deals with Inhibitor of nuclear factor kappa-B kinase subunit alpha (Homo sapiens) (UniProt O15111). Description: Inhibition of IKK-alpha (unknown origin) assessed as remaining activity at 1 uM by Kinome scan method relative to control.
Series [8] deals with Inhibitor of nuclear factor kappa-B kinase subunit epsilon (Homo sapiens) (UniProt Q14164). Description: Inhibition of IKK-epsilon (unknown origin) assessed as remaining activity at 1 uM by Kinome scan method relative to control.
Series [9] has as its target MAP/microtubule affinity-regulating kinase 4 (Homo sapiens) (UniProt Q96L34). The series can be described thus: Inhibition of MARK4 (unknown origin) assessed as remaining activity at 1 uM by Kinome scan method relative to control.
The target of series [10] is Serine/threonine-protein kinase 24 (Homo sapiens, UniProt Q9Y6E0). The series can be described thus: Inhibition of MST3 (unknown origin) assessed as remaining activity at 1 uM by Kinome scan method relative to control.
The target in series [11] is Serine/threonine-protein kinase Nek3 (Homo sapiens) (UniProt P51956). Description: Inhibition of NEK3 (unknown origin) assessed as remaining activity at 1 uM by Kinome scan method relative to control.
Series [12] addresses Mitogen-activated protein kinase 12 (Homo sapiens) (UniProt P53778). The series can be described thus: Inhibition of P38gamma (unknown origin) assessed as remaining activity at 1 uM by Kinome scan method relative to control.
For series [13], the target named is Cyclin-dependent kinase 15 (Homo sapiens) (UniProt Q96Q40). The series can be described thus: Inhibition of PFTAIRE2 (unknown origin) assessed as remaining activity at 1 uM by Kinome scan method relative to control.
Series [14] addresses Phosphorylase b kinase gamma catalytic chain, liver/testis isoform (Homo sapiens) (UniProt P15735). Description: Inhibition of PHKG2 (unknown origin) assessed as remaining activity at 1 uM by Kinome scan method relative to control.
In series [15] the target is Receptor-interacting serine/threonine-protein kinase 4 (Homo sapiens) (UniProt P57078). Description: Inhibition of RIPK4 (unknown origin) assessed as remaining activity at 1 uM by Kinome scan method relative to control.
Series [16] deals with Dual specificity protein kinase TTK (Homo sapiens) (UniProt P33981). The series can be described thus: Inhibition of TTK (unknown origin) assessed as remaining activity at 1 uM by Kinome scan method relative to control.
In series [17] the target is Serine/threonine-protein kinase DCLK1 (Homo sapiens, UniProt O15075). Description: Binding affinity to DCAMKL1 (unknown origin) assessed as dissociation constant.
In the next series the test system is HepG2. The series can be described thus: Inhibition of Flag-tagged MST1 Y101F mutant (unknown origin) in human HepG2 cells assessed as MOB1 phosphorylation level at 3 uM by immunoblot analysis. It is filed as cell-based.
Series [18] is described as follows: Acute toxicity in wild-type mouse assessed as low level in oval cell expansion by at 1 mg/kg,ip administrated daily for 2 months by immunohistochemical staining. It is filed as organism-based. The conditions noted are these: in vivo, 1460 h.
Series [19] is described as follows: Acute toxicity in wild-type mouse assessed as cell proliferation in kidney at 3 mg/kg,ip administrated daily for 7 days by Ki67 staining. Conditions: in vivo, 168 h, time 7 day. It is filed as organism-based. The essentials: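 Wild-type mice received vehicle or 3 mg/kg i.p. daily for 7 days. Ki67 staining of sections from various tissues with quantification of positive cells, n = 6; means ± SD, Student's t test. Daily weights, physical activity and serum chemistry were also monitored.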

The nature of series [20]: Acute toxicity in mouse assessed as increase in liver/body weight ratio at 1 mg/kg,ip administrated once a daily for 3 weeks relative to control. It is filed as organism-based. Conditions: in vivo, 504 h. The essentials:
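Postnatal mice dosed from 10 days of age with vehicle or 1 mg/kg once per day for 21 days (3 weeks). Vehicle is 0.1% citric acid aqueous solution containing 20% Kolliphor HS 15. Liver sections stained with H&E and by IHC for CK19 and BrdU, with positive cells quantified (n = 3). Liver/body weight ratio recorded (n = 4). Values are means ± SD versus vehicle, Student's t test.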

The test system of another series is Mus musculus. Description: Protection against human hepatocyte transplanted FRG mouse assessed as increase in human albumin level at 1 mg/kg, ip administrated once a day and measured within 6 weeks. It is filed as functional, organism-based. Conditions: Liver.

Sequence of Serine/threonine-protein kinase DCLK1 (O15075 whole entry): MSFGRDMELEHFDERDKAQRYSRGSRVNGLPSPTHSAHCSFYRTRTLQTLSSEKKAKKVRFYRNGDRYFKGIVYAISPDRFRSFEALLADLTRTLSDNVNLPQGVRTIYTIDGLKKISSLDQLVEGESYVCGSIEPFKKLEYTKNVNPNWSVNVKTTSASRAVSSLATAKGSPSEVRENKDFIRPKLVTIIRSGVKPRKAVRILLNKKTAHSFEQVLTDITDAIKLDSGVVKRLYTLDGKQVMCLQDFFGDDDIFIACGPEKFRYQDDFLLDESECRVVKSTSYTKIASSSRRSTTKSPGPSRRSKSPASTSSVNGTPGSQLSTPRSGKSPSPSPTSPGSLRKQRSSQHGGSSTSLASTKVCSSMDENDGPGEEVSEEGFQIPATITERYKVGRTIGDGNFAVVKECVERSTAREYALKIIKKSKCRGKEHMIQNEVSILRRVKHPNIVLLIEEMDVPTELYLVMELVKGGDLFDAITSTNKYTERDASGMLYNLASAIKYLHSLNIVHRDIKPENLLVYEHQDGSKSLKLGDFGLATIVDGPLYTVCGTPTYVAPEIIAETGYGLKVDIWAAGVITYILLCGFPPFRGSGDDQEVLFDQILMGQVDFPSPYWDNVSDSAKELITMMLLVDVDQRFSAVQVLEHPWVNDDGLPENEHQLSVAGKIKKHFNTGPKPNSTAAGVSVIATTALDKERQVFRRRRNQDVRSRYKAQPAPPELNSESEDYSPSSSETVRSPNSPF
Sequence of Serine/threonine-protein kinase 24 (Q9Y6E0 whole entry, looked up): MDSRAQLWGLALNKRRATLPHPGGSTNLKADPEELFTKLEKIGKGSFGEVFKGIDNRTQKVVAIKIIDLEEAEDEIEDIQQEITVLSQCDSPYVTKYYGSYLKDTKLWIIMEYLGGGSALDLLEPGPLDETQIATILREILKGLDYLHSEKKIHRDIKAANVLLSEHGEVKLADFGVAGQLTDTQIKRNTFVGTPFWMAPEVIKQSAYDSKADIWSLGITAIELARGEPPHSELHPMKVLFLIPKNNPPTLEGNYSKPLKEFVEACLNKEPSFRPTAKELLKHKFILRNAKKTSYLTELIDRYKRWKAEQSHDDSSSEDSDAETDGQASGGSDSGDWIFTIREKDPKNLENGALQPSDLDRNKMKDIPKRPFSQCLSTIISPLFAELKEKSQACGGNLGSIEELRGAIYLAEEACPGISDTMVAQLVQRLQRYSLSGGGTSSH
Sequence of Serine/threonine-protein kinase Nek3 (Homo sapiens) (P51956 whole entry): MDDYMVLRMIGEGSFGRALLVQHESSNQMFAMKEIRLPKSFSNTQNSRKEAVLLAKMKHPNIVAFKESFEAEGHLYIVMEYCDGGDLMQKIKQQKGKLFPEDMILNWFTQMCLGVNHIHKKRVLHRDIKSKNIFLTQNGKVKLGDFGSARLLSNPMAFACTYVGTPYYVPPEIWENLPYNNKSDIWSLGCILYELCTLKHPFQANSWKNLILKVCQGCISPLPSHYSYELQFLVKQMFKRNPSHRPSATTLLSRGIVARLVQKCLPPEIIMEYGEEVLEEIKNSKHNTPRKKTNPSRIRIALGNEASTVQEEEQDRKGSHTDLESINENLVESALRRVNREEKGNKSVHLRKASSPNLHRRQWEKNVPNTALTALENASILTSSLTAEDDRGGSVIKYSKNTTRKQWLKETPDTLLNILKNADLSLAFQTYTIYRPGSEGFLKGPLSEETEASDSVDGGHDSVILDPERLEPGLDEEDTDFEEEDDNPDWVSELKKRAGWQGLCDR
Sequence of Tyrosine-protein kinase Fes/Fps (Homo sapiens) (P07332 whole entry): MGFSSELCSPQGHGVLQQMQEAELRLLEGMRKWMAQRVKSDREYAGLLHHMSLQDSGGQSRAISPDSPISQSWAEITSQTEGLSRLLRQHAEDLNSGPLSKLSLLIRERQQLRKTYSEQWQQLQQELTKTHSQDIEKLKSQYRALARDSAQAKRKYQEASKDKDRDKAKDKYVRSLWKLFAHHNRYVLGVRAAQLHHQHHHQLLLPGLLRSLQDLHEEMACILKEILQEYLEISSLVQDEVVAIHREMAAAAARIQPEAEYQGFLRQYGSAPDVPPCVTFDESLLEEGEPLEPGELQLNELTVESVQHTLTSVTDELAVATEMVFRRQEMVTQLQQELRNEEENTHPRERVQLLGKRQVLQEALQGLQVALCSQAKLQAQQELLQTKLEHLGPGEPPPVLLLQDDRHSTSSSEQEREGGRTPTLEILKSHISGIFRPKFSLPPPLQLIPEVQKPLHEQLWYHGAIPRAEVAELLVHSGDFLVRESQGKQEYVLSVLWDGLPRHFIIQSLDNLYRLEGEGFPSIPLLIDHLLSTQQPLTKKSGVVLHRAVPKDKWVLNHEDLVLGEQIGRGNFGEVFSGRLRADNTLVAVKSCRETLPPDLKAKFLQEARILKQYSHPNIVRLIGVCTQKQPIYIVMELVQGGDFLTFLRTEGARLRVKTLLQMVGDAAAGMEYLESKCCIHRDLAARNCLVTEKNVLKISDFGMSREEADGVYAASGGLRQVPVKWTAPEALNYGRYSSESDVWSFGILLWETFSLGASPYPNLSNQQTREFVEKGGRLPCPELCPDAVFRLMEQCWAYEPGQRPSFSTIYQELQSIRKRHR
Sequence of Cyclin-dependent kinase 15 (Homo sapiens) (Q96Q40 whole entry, canonical isoform): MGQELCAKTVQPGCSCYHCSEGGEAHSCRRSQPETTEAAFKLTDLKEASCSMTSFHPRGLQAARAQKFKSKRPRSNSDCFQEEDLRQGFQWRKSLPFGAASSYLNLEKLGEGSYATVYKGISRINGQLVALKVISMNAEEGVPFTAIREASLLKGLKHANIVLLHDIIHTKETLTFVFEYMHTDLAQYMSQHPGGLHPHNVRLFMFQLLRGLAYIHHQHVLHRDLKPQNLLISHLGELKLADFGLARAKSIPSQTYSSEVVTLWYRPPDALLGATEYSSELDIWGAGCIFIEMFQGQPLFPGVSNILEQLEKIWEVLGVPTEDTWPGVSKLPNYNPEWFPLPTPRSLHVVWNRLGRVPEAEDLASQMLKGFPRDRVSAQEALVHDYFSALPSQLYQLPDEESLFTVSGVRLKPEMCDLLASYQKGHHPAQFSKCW
Sequence of Aurora kinase A (Homo sapiens) (O14965 whole entry): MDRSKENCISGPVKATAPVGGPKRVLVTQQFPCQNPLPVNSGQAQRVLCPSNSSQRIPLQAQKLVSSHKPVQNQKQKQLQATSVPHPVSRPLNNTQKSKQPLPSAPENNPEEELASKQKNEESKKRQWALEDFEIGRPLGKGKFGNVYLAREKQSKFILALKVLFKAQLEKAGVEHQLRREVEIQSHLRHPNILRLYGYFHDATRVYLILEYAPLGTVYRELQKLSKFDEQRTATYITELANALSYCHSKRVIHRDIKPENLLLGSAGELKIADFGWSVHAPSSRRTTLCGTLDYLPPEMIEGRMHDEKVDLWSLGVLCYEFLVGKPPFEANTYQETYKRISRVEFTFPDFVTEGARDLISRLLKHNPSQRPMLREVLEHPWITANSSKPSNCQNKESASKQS
Sequence of Activin receptor type-1B (Homo sapiens) (P36896 whole entry): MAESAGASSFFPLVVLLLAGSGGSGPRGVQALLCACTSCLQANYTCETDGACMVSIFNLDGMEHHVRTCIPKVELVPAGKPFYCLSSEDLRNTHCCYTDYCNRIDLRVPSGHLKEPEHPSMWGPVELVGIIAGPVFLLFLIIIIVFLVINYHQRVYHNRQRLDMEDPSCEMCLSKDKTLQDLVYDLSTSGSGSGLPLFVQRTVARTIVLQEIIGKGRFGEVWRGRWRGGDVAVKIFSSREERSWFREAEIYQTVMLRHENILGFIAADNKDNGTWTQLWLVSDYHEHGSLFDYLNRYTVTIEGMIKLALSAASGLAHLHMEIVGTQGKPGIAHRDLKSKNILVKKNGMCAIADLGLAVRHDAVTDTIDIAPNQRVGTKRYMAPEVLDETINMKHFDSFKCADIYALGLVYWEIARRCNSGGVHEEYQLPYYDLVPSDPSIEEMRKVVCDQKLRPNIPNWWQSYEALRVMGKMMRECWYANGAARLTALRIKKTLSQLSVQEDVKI
Sequence of Calcium/calmodulin-dependent protein kinase type 1 (Homo sapiens) (Q14012 whole entry, looked up): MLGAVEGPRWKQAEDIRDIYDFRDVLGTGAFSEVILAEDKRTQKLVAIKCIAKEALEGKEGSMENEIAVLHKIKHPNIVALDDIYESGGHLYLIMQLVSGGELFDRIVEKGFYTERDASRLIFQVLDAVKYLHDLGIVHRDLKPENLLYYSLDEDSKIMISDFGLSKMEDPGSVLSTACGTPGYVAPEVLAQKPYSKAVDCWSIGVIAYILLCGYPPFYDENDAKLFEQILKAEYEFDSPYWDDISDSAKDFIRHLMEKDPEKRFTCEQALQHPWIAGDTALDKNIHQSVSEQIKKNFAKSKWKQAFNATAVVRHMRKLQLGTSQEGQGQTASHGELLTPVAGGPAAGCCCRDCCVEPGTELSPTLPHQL
Sequence of Inhibitor of nuclear factor kappa-B kinase subunit epsilon (Homo sapiens) (Q14164 whole entry): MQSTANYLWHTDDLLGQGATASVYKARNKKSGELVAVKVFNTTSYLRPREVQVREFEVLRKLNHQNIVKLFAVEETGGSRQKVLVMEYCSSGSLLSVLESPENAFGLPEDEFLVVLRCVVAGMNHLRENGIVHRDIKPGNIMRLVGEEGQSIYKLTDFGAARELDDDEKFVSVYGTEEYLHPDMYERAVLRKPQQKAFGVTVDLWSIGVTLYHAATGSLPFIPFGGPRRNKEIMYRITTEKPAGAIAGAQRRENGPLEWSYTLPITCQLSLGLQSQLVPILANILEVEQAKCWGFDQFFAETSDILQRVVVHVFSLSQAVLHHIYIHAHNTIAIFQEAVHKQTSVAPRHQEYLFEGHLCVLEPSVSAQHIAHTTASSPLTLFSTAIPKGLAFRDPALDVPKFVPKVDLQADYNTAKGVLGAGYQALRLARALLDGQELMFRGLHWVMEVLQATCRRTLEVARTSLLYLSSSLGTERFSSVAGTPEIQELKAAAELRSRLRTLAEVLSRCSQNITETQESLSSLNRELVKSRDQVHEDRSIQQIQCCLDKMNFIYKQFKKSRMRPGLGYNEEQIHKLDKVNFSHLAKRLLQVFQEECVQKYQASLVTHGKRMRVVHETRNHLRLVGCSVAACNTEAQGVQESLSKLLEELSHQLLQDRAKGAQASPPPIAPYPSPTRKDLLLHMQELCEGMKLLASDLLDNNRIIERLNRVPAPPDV

In the case of `CN1C(=O)c2sccc2N(C)c2nc(Nc3ccc(S(N)(=O)=O)cc3)ncc21`, the pIC50 in [1] is 6.75. In addition, the Activity worked out at 76% in series [2]; 0.05% in series [3]; 95% in series [4]; 95% in series [5]; 39% in series [6]; 94% in series [7]. In addition, the Activity in series [8] amounted to 86%; in series [9], 100%; in series [10], 0.9%; in [11] it was 66%; in series [12], 48%; in series [13], 99%. The Activity is 100% in series [14]; 9.5% in series [15]; 99% in [16]; “Toxic” in [18]; “Non-Toxic” in [19]; 15% in series [20]. In addition, in series [17], the pKd was 7.60. Further, in the series on HepG2, the inhibition result is “Active”. The outcome in the series with Mus musculus was Active.
